Results published in ChEMBL document CHEMBL5058577, “EUbOPEN Chemogenomics Library 2 (Multiplex)” (2022).

Tested on: Fibroblast
Test: Multiplex assay against human fibroblast
Type: toxicity, cell-based
Outline: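 Four dyes were applied at seeding to live cells: Hoechst33342, BioTracker Green Microtubule Cytoskeleton Dye, MitoTracker Red and Annexin V Alexa Fluor 680. Imaging after compound addition used a CQ1 microscope at 37°C and 5% CO2. CellPathfinder machine-learning gating then sorted cells into Hoechst high-intensity objects or normal cells, normal cells into healthy, pyknosed or fragmented nuclei, and pyknosed cells into mitotic or apoptotic, with tubulin, mitochondrial-mass and membrane-permeability phenotypes given as per cents of healthy-nucleus cells.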

[1] = 12 h, 1 µM, compound concentration 1 uM, replicate 1
[2] = 12 h, 1 µM, compound concentration 1 uM, replicate 2
[3] = 12 h, 10 µM, compound concentration 10 uM, replicate 1
[4] = 12 h, 10 µM, compound concentration 10 uM, replicate 2
[5] = 24 h, 1 µM, compound concentration 1 uM, replicate 1
[6] = 24 h, 1 µM, compound concentration 1 uM, replicate 2
[7] = 24 h, 10 µM, compound concentration 10 uM, replicate 1
[8] = 24 h, 10 µM, compound concentration 10 uM, replicate 2
[9] = 48 h, 1 µM, compound concentration 1 uM, replicate 1
[10] = 48 h, 1 µM, compound concentration 1 uM, replicate 2
[11] = 48 h, 10 µM, compound concentration 10 uM, replicate 1
[12] = 48 h, 10 µM, compound concentration 10 uM, replicate 2

COc1cc(Nc2ncc3c(n2)-c2ccc(Cl)cc2C(c2c(F)cccc2OC)=NC3)ccc1C(=O)O [ALISERTIB]
Population Apoptotic (%) [1]: 39% | Population Fragmented Nuclei (%) [1]: 11% | Population Healthy Nuclei (%) [1]: 66% | Population Hoechst High Intensity Objects (%) [1]: 1% | Population Membrane Permeable-Phenotype (%) [1]: 2% | Population Mitochondria Different-Phenotype (%) [1]: 4% | Population Mitotic Cells (%) [1]: 60% | Population Normal (%) [1]: 98% | Population Pyknosed Nuclei (%) [1]: 21% | Population Tubulin-Different-Phenotype (%) [1]: 23% | Population Apoptotic (%) [2]: 42% | Population Fragmented Nuclei (%) [2]: 18% | Population Healthy Nuclei (%) [2]: 47% | Population Hoechst High Intensity Objects (%) [2]: 8% | Population Membrane Permeable-Phenotype (%) [2]: 7% | Population Mitochondria Different-Phenotype (%) [2]: 7% | Population Mitotic Cells (%) [2]: 57% | Population Normal (%) [2]: 91% | Population Pyknosed Nuclei (%) [2]: 33% | Population Tubulin-Different-Phenotype (%) [2]: 41% | Population Apoptotic (%) [3]: 56% | Population Fragmented Nuclei (%) [3]: 28% | Population Healthy Nuclei (%) [3]: 47% | Population Hoechst High Intensity Objects (%) [3]: 13% | Population Membrane Permeable-Phenotype (%) [3]: 1% | Population Mitochondria Different-Phenotype (%) [3]: 22% | Population Mitotic Cells (%) [3]: 43% | Population Normal (%) [3]: 86% | Population Pyknosed Nuclei (%) [3]: 24% | Population Tubulin-Different-Phenotype (%) [3]: 69% | Total Cell Count [3]: 209 | Population Apoptotic (%) [4]: 48% | Population Fragmented Nuclei (%) [4]: 35% | Population Healthy Nuclei (%) [4]: 30% | Population Hoechst High Intensity Objects (%) [4]: 8% | Population Membrane Permeable-Phenotype (%) [4]: 4% | Population Mitochondria Different-Phenotype (%) [4]: 16% | Population Mitotic Cells (%) [4]: 51% | Population Normal (%) [4]: 91% | Population Pyknosed Nuclei (%) [4]: 33% | Population Tubulin-Different-Phenotype (%) [4]: 64% | Total Cell Count [4]: 89 | Population Apoptotic (%) [5]: 36% | Population Fragmented Nuclei (%) [5]: 12% | Population Healthy Nuclei (%) [5]: 69% | Population Hoechst High Intensity Objects (%) [5]: 2% | Population Membrane Permeable-Phenotype (%) [5]: 2% | Population Mitochondria Different-Phenotype (%) [5]: 6% | Population Mitotic Cells (%) [5]: 63% | Population Normal (%) [5]: 97% | Population Pyknosed Nuclei (%) [5]: 18% | Population Tubulin-Different-Phenotype (%) [5]: 28% | Total Cell Count [5]: 123 | Population Apoptotic (%) [6]: 48% | Population Fragmented Nuclei (%) [6]: 26% | Population Healthy Nuclei (%) [6]: 47% | Population Hoechst High Intensity Objects (%) [6]: 4% | Population Membrane Permeable-Phenotype (%) [6]: 4% | Population Mitotic Cells (%) [6]: 51% | Population Normal (%) [6]: 95% | Population Pyknosed Nuclei (%) [6]: 26% | Population Tubulin-Different-Phenotype (%) [6]: 47% | Population Apoptotic (%) [7]: 64% | Population Fragmented Nuclei (%) [7]: 29% | Population Healthy Nuclei (%) [7]: 44% | Population Hoechst High Intensity Objects (%) [7]: 13% | Population Membrane Permeable-Phenotype (%) [7]: 1% | Population Mitochondria Different-Phenotype (%) [7]: 24% | Population Mitotic Cells (%) [7]: 35% | Population Normal (%) [7]: 86% | Population Pyknosed Nuclei (%) [7]: 25% | Population Tubulin-Different-Phenotype (%) [7]: 68% | Total Cell Count [7]: 191 | Population Apoptotic (%) [8]: 56% | Population Fragmented Nuclei (%) [8]: 45% | Population Healthy Nuclei (%) [8]: 36% | Population Hoechst High Intensity Objects (%) [8]: 5% | Population Membrane Permeable-Phenotype (%) [8]: 0% | Population Mitochondria Different-Phenotype (%) [8]: 9% | Population Mitotic Cells (%) [8]: 43% | Population Normal (%) [8]: 94% | Population Pyknosed Nuclei (%) [8]: 18% | Population Tubulin-Different-Phenotype (%) [8]: 71% | Total Cell Count [8]: 93 | Population Apoptotic (%) [9]: 57% | Population Fragmented Nuclei (%) [9]: 15% | Population Healthy Nuclei (%) [9]: 65% | Population Hoechst High Intensity Objects (%) [9]: 5% | Population Membrane Permeable-Phenotype (%) [9]: 4% | Population Mitochondria Different-Phenotype (%) [9]: 5% | Population Mitotic Cells (%) [9]: 42% | Population Normal (%) [9]: 94% | Population Pyknosed Nuclei (%) [9]: 19% | Population Tubulin-Different-Phenotype (%) [9]: 32% | Total Cell Count [9]: 115 | Population Apoptotic (%) [10]: 38% | Population Fragmented Nuclei (%) [10]: 33% | Population Healthy Nuclei (%) [10]: 42% | Population Membrane Permeable-Phenotype (%) [10]: 7% | Population Mitotic Cells (%) [10]: 61% | Population Pyknosed Nuclei (%) [10]: 24% | Population Tubulin-Different-Phenotype (%) [10]: 54% | Population Apoptotic (%) [11]: 84% | Population Fragmented Nuclei (%) [11]: 38% | Population Healthy Nuclei (%) [11]: 35% | Population Hoechst High Intensity Objects (%) [11]: 23% | Population Membrane Permeable-Phenotype (%) [11]: 5% | Population Mitochondria Different-Phenotype (%) [11]: 37% | Population Mitotic Cells (%) [11]: 15% | Population Normal (%) [11]: 76% | Population Pyknosed Nuclei (%) [11]: 26% | Population Tubulin-Different-Phenotype (%) [11]: 80% | Total Cell Count [11]: 188 | Population Apoptotic (%) [12]: 66% | Population Fragmented Nuclei (%) [12]: 37% | Population Healthy Nuclei (%) [12]: 51% | Population Hoechst High Intensity Objects (%) [12]: 8% | Population Membrane Permeable-Phenotype (%) [12]: 2% | Population Mitochondria Different-Phenotype (%) [12]: 15% | Population Mitotic Cells (%) [12]: 33% | Population Normal (%) [12]: 91% | Population Pyknosed Nuclei (%) [12]: 11% | Population Tubulin-Different-Phenotype (%) [12]: 65% | Total Cell Count [12]: 85
